Experiments:
[1] = Drug uptake in rat brain in presence of PF-06795071; type: ADME, tissue-based; conditions: in vitro
[2] = Drug uptake in mouse brain assessed as maximum standardized uptake value measured after 60 mins; type: ADME, tissue-based; conditions: in vivo, 1 h
In short: (§1)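 Mouse dynamic PET. Tracer at 6.33–14.42 nmol/kg given by tail-vein injection; 60 min scan started 1 min later. Data expressed as SUV, i.e. decay-corrected regional radioactivity normalized to injected dose and body weight. Blocking: MAGLi432 at 5 mg/kg in DMSO/Tween80/saline 1/1/8, injected 5 min before tracer.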

[3] = Drug uptake in rat brain cerebellum; type: ADME, tissue-based; conditions: in vitro
[4] = Drug uptake in mouse brain assessed as standardized uptake value measured after 2 mins; type: ADME, tissue-based; conditions: in vivo; in short: as §1
[5] = Drug uptake in rat brain hippocampus; type: ADME, tissue-based; conditions: in vitro
[6] = Drug uptake in Mdrla/b-Bcrp KO mouse; type: ADME; conditions: in vivo; in short: as §1
[7] = Drug uptake in Mdrla/b-Bcrp KO mouse pretreated with MAGLi432; type: ADME; conditions: in vivo; in short: as §1
[8] = Drug uptake in rat brain in presence of SAR127303; type: ADME, tissue-based; conditions: in vitro
[9] = Drug uptake in rat brainstem; type: ADME, tissue-based; conditions: in vitro
[10] = Lipophilicity, logD of the compound at pH 7.4 by shake flask assay; type: physicochemical; conditions: buffer
[11] = Drug uptake in MAGL knock out mouse; type: ADME; conditions: in vivo; in short: as §1
[12] = Drug uptake in rat brain cortex; type: ADME, tissue-based; conditions: in vitro
[13] = Drug uptake in rat brain thalamus; type: ADME, tissue-based; conditions: in vitro
[14] = Drug uptake in rat brain striatum; type: ADME, tissue-based; conditions: in vitro
[15] = Drug uptake in wild type mouse after 20 mins; type: ADME; conditions: in vivo; in short: as §1

Drug uptake [1] | SUVmax [2] | Drug uptake [3] | SUV [4] | Drug uptake [5] | Drug uptake [6] | Drug uptake [7] | Drug uptake [8] | Drug uptake [9] | logD [10] | Drug uptake [11] | Drug uptake [12] | Drug uptake [13] | Drug uptake [14] | Drug uptake [15] | Compound
Not Active | 0.4 | Active | 1.67 | Active | Active | Not Active | Not Active | Not Active | 2.65 | Not Active | Active | Active | Active | Active | O=C1CO[C@H]2CCN([11C](=O)N3CC(CCc4c(F)cccc4C(F)(F)F)C3)C[C@H]2N1
– | – | – | 0.72 | – | – | – | – | – | – | – | – | – | – | – | O=C1CO[C@H]2CCN([11C](=O)N3CC(OCc4ccc(C(F)(F)F)cc4Cl)C3)C[C@H]2N1

From ChEMBL document CHEMBL5352430, “Multi-parameter optimization: Development of a morpholin-3-one derivative with an improved kinetic profile for imaging monoacylglycerol lipase in the brain” (Eur J Med Chem, 2022)
